Measured values as given in ChEMBL document CHEMBL2150875, “1-Aryl-4-nitro-1H-imidazoles, a new promising series for the treatment of human African trypanosomiasis” (Eur J Med Chem, 2011).
Converted amounts (≈) assume the structure as drawn.

Assays:
[1] = system: Trypanosoma brucei rhodesiense; experiment: Antiparasitic activity against Trypanosoma brucei rhodesiense STIB900 bloodstream forms assessed as reduction in cell viability after 70 hrs by alamar blue assay; assay type: functional, organism-based
[2] = Redox potential of the compound assessed as one electron redox potential by pulse radiolysis method; assay type: physicochemical
L6 = experiment: Cytotoxicity against in rat L6 cells assessed as reduction in cell viability after 70 hrs by alamar blue assay; assay type: cell-based; details: L6, 70 h
Outline: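 L-6 rat skeletal myoblasts seeded at 4×10^4/mL. 37 °C, 5% CO2, 70 h, then resazurin viability read by fluorescence after 2–4 h. IC50 from sigmoidal inhibition curves.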

Lymphocyte [3] = experiment: Genotoxicity in human lymphocytes assessed as micronucleated binucleate cells level at […] incubated for 20 hrs measured post 28 hrs recovery in absence of rat liver S9 fraction (reference value: 0.3%); assay type: toxicity, cell-based
Lymphocyte [4] = experiment: Genotoxicity in human lymphocytes assessed as micronucleated binucleate cells level at 5 ug/mL incubated for 20 hrs measured post 28 hrs recovery in absence of rat liver S9 fraction (reference value: 0.4%); assay type: toxicity, cell-based
Outline: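 Cultures were PHA-stimulated pooled female donor whole-blood lymphocytes, grown 48 h at 37 °C before treatment, with cytochalasin-B 6 µg/mL added at treatment. Without S9, exposure was 20 h with 28 h recovery. With rat S9, exposure was 3 h with 45 h recovery. Micronucleated binucleate cells were scored at 1000 per replicate on Giemsa-stained slides.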

Lymphocyte [5] = experiment: Genotoxicity in human lymphocytes assessed as micronucleated binucleate cells level at 0.03 ug/mL incubated for 24 hrs measured under no recovery condition in absence of rat liver S9 fraction (reference value: 0.50%); assay type: toxicity, cell-based
[6] = Trypanosoma brucei, STIB900, 70 h, read-out: IC50

SMILES: O=[N+]([O-])c1cn(-c2ccccc2Cl)cn1
- IC50 [1]: Not Active

SMILES: COc1ccc(-n2cnc([N+](=O)[O-])c2)cc1OC
- IC50 [1]: Not Active

SMILES: O=[N+]([O-])c1cn(-c2ccc(F)cc2F)cn1
- IC50 [1]: Not Active

SMILES: O=[N+]([O-])c1cn(-c2cc(Cl)ccc2Cl)cn1
- IC50 [1]: Not Active

SMILES: Cc1ncc([N+](=O)[O-])n1CCO [METRONIDAZOLE]
- Activity [2]: -516 mV

SMILES: Cc1ccc(-n2cnc([N+](=O)[O-])c2)c(Br)c1
- IC50 [1]: Not Active

SMILES: O=[N+]([O-])c1cn(-c2ccccc2Br)cn1
- IC50 [1]: Not Active

SMILES: Nc1nc(N)nc(Nc2ccc([As]3SCC(CO)S3)cc2)n1 (configuration not stated) [MELARSOPROL]
- IC50 (L6): 1.3 µg/mL

SMILES: CSc1ccc(OCc2ncc([N+](=O)[O-])n2C)cc1 [FEXINIDAZOLE]
- IC50 [1, 6]: 2570 nM
- Activity [2]: -511 mV
- IC50 (L6): > 90 µg/mL

SMILES: COc1ccc(-n2cnc([N+](=O)[O-])c2)c(OC)c1
- IC50 [1]: Not Active

SMILES: O=[N+]([O-])c1cn(-c2ccc(Cl)cc2Cl)cn1
- IC50 [1]: Not Active

SMILES: O=[N+]([O-])c1cn(-c2ccc3c(c2)OCO3)cn1
- IC50 [1, 6]: 940 nM
- IC50 (L6): > 90 µg/mL

SMILES: NCCCC(N)(C(=O)O)C(F)F (configuration not stated) [EFLORNITHINE]
- IC50 [1, 6]: 3800 nM
- IC50 (L6): 12 µg/mL (≈ 65.9 µM)

SMILES: Cc1ccc(-n2cnc([N+](=O)[O-])c2)c(C)c1
- IC50 [1]: Not Active

SMILES: O=[N+]([O-])c1cc[n+]([O-])c2ccccc12 [4-NITROQUINOLINE-1-OXIDE]
- Activity (Lymphocyte [3]): 4.8%
- Activity (Lymphocyte [4]): 3.5%

SMILES: O=[N+]([O-])c1cn(-c2c(F)cccc2F)cn1
- IC50 [1]: Not Active

SMILES: CC[C@]1(O)C[C@@H]2CN(CCc3c([nH]c4ccccc34)[C@@](C(=O)OC)(c3cc4c(cc3OC)N(C)[C@H]3[C@@](O)(C(=O)OC)[C@H](OC(C)=O)[C@]5(CC)C=CCN6CC[C@]43[C@@H]65)C2)C1 [VINBLASTINE]
- Activity (Lymphocyte [5]): 6.06%
